Consider 167 variants from the RNAGym collection of RNA variant scans (doi:10.1126/science.aae0568).

The chains are these.
B1: tRNA (parent)
chain: GUUCCGUUGGCGUAAUGGUAACGCGUCUCCCUCCUAAGGAGAAGACUGCGGGUUCGAGUCCCGUACGGAACG

Fewer inactive variants are shown than the library holds. Where only a bound is given, the exact number is not on record here.

This series covers variants of B1. Nature of the series: yeast fitness relative to wild type (ratio to wild type); higher = fitter; tRNA-Arg(CCU), competitive growth, 37 C, YPD. The method, boiled down:
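For this measurement, the tRNA-Arg(CCU) gene was varied by chemical synthesis at a 3% per-site mutation rate across 69 sites, and each variant was placed at the native genomic locus in Saccharomyces cerevisiae. The pooled strains went through a 24-hour competition in YPD at 37°C in six parallel replicates, with amplicons from start and end populations read by 100-nucleotide paired-end sequencing. Darwinian fitness relative to wild type followed from the change in each genotype's frequency. Genotypes needed ≥ 100 starting reads, and estimates < 0.5 were set to 0.5.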
C5U C11A G50C C66U: the yeast fitness was at most 0.5.
For the variant G12C C49U U53C C60G, the yeast fitness was at most 0.5.
As to C22U U26A C29U U54C C66U, the yeast fitness was at most 0.5.
Consider C4A C24G A37G G50C, for which the yeast fitness is at most 0.5.
In the case of U7A G10C C22U C27G C66U, the yeast fitness was at most 0.5.
As for G17C C29G A43G, the yeast fitness was at most 0.5.
In the case of C24G C30A C62G, the yeast fitness was at most 0.5.
In the case of G23A A70G, the yeast fitness is 0.689.
Turning to A21C C24U C46U C60U, the yeast fitness is at most 0.5.
U47G U59A: the yeast fitness came out at 0.543.
C4G C30A G52C C66U: the yeast fitness was at most 0.5.
The same measure for U8C A14G G68A: 0.534; for C4U C5G G18C C34U A69C: at most 0.5.
In the case of G41C A43U U64C, the yeast fitness was found to be 0.959.
For A21G C49A C62U, the yeast fitness was determined as 0.544.
On to A14U G44C G52A U59C U64G, for which the yeast fitness stood at 0.646.
Regarding C27U C46U C61A, the yeast fitness is at most 0.5.
Consider G9A U16C G41A G58A, for which the yeast fitness was at most 0.5.
Take G23C C31A C62U A70G: the yeast fitness is at most 0.5.
The same measure for U28C A42C C55U G68C: at most 0.5.
As to U47A G52C, the yeast fitness is 0.581.
With A20U C27A A40C C46A, the yeast fitness is at most 0.5.
Then C29G C49G C55A, with at most 0.5.
Take C5U A14G G67A: the yeast fitness was 0.642.
For G52C C66G, the yeast fitness was 0.6.
The same measure for U13A U32A A37U: at most 0.5; for U8C G10C A15C A43C: at most 0.5; for G12A A15U C24G G63C: at most 0.5.
Regarding C5U C31G A40G A45G C46G G48A C62U G63A, the yeast fitness was at most 0.5.
For C4U C5G A15C A42C, the yeast fitness was at most 0.5.
C31U G48A A69U: the yeast fitness was 0.757.
Consider C11G G48A A69U, for which the yeast fitness is at most 0.5.
In the case of U7A U16C G17A C34G A45C G52C, the yeast fitness is at most 0.5.
The same measure for A20G G68A: 0.917.
For C24U G68C A70U, the yeast fitness is at most 0.5.
In the case of C22G U53C A65C, the yeast fitness is 0.558.
G17A A70U: the yeast fitness stood at 0.864.
Consider A21U C49U, for which the yeast fitness amounted to 0.781.
Consider G9A C33G G44A C49G, for which the yeast fitness came out at 0.607.
The same measure for U32G A42G C61U: at most 0.5; for G6A A57C A65C A70C: 0.609; for U7C C31G G41A G52C C60U C62G C66G: at most 0.5.
The same measure for A36G A57G: 0.985.
On to U28A A42G C55A C66A, for which the yeast fitness was at most 0.5.
For the variant C11U C60U C62G, the yeast fitness turned out to be 0.588.
With G9C A20C G67C, the yeast fitness came to 0.537.
U3A G6A C46U: the yeast fitness is 0.638.
Consider C31U G48A, for which the yeast fitness is 0.949.
On to U3A C4U, for which the yeast fitness is 0.874.
U3A C4G: the yeast fitness was determined as 0.792.
As to U19A U47A C61A, the yeast fitness came to 0.549.
For G6C U64A, the yeast fitness was 0.853.
The same measure for C11U C34G A37U: at most 0.5.
As to C5A A45U G48A G56A, the yeast fitness was 0.706.
Regarding C5A U54C C61U C62U A69U, the yeast fitness was determined as 0.546.
Then U7G U19A C34U C66U, with 0.588; and A15U G17C C27U C60G, with at most 0.5; and U16C G18A C24G A45U C62A, with at most 0.5.
The same measure for U7C A21C C31A: at most 0.5; for C5U C11U A36U C49G: at most 0.5.
Take U3A C11G G12A C22U: the yeast fitness is at most 0.5.
For the variant G17C A42C G68A, the yeast fitness was at most 0.5.
With C11U C29U C49A, the yeast fitness is at most 0.5.
C11U A15U U26C C49A: the yeast fitness is at most 0.5.
On to C11G G18C U26C C31G C46U C55U, for which the yeast fitness is at most 0.5.
Take G17C A21G C27U C33G A42U: the yeast fitness amounted to 0.621.
As to G10A U26C, the yeast fitness was found to be 0.736.
For A15C G38C C49G G68C, the yeast fitness was at most 0.5.
The same measure for U35C G44A A57U C66G: at most 0.5; for G12C A14G: 0.793.
As for C30G C33G C34U A42U A65C, the yeast fitness was at most 0.5.
The same measure for U2C C24G U26A C31G: 0.639.
Regarding G38C C49U U54A A65C, the yeast fitness is at most 0.5.
As for A15C A20C A21U C30U A40U, the yeast fitness was at most 0.5.
For the variant A14U A42C, the yeast fitness stood at 0.639.
Take G9A C27G C31U C49G G58C: the yeast fitness was at most 0.5.
Then G6A A40G, with 0.842; and C11G G23C C49A C66G, with at most 0.5; and U28G U35C, with 0.758.
Regarding G6A U35G A42G G56C, the yeast fitness is at most 0.5.
Take C49U G63C: the yeast fitness was 0.703.
Then C5U C11G C33G, with at most 0.5; and C24G A37G G67C, with 0.549; and A42U G58A, with 0.939.
The same measure for G12A G38A U54C: at most 0.5; for U8A C66G G68C: at most 0.5.
On to G18A C31G G41A G52C C60U C62G C66G, for which the yeast fitness was at most 0.5.
For U3C U7A G44C C61U C62U G63C C66U A69G, the yeast fitness is at most 0.5.
For C27G C46G, the yeast fitness stood at 1.11.
The same measure for U2G C33U A65C: at most 0.5; for G18A U19A A70U: 0.657.
On to C5U G10C C27G U28C G39C C46G A65G, for which the yeast fitness is at most 0.5.
The same measure for C5U A20C A21U U53C U64A: at most 0.5; for C4G U13A G63A: at most 0.5; for U13A G52A C55U: at most 0.5.
The same measure for U2A A20C C62U C66G: at most 0.5; for C11U C31U A65C: 0.52.
U26C A37G G67C: the yeast fitness came out at 0.614.
With G6A U28C A45G, the yeast fitness stood at 0.781.
Then C22G U26G G44A C55G G63C, with at most 0.5; and C29U U32C, with 0.981.
On to C30G C60G, for which the yeast fitness is 0.521.
Take U8C A20G A65G G68A: the yeast fitness is at most 0.5.
U8C A57G C66U: the yeast fitness came out at 0.704.
Then G12C C24G A40G, with at most 0.5; and A20U U26A C62U, with 0.542; and C5U A20U A36G, with 0.674.
A36G G48A G51C: the yeast fitness is at most 0.5.
Then U3A C30A, with 0.834.
Regarding G25A C60A A69G, the yeast fitness is at most 0.5.
As to C22U A40U G48A, the yeast fitness is at most 0.5.
For C22G U35A, the yeast fitness amounted to 0.614.
For C5A A21G G23A G67C, the yeast fitness is 0.591.
With C27G G50A G56C, the yeast fitness was at most 0.5.
Consider G9A G10C G17A G25A C31U, for which the yeast fitness was at most 0.5.
For the variant A36G A70U, the yeast fitness amounted to 0.832.
Take U8G C55U: the yeast fitness turned out to be 0.569.
Regarding U8A G18A G41C A57G, the yeast fitness is at most 0.5.
Turning to U35G C49A, the yeast fitness turned out to be 0.595.
C5U G9A: the yeast fitness is 0.972.
In the case of G12C G17A C46G C66A, the yeast fitness was at most 0.5.
On to C27G U53G, for which the yeast fitness was at most 0.5.
For G38A C46A G50A U53C, the yeast fitness stood at 0.596.
As to G9U G50A, the yeast fitness worked out at 0.663.
Take C27U C55A G58A: the yeast fitness was at most 0.5.
For the variant U7C C33U U53C, the yeast fitness stood at 0.599.
As for G39C U59C U64C A70C, the yeast fitness is at most 0.5.
Then U13A A42C C66U, with 0.76.
Consider G17A C30G C46U G63C C66U, for which the yeast fitness is at most 0.5.
U2C U16C C22A U35A A45C: the yeast fitness is at most 0.5.
As for U3A A42C A65U C66U G67C, the yeast fitness came to 0.569.
U2C A14U U47A C61G A70G: the yeast fitness was at most 0.5.
In the case of C4A G51A, the yeast fitness was determined as 0.725.
In the case of A20C C27G, the yeast fitness worked out at 0.633.
Regarding A14C A21C, the yeast fitness was 0.609.
With G18A C33U A57G, the yeast fitness was at most 0.5.
As to C5U G18A, the yeast fitness was 0.76.
With U7C A15G G17A A65C A70G, the yeast fitness was at most 0.5.
In the case of C29G, the yeast fitness worked out at 0.686.
For C11U C24G C61A G67A, the yeast fitness is at most 0.5.
Turning to C22G C30G U47C U54C, the yeast fitness was at most 0.5.
For the variant C4A U47A A70G, the yeast fitness stood at 0.536.
For the variant G6A U26C C62G, the yeast fitness was 0.515.
Consider G6C A21U A36C A57G, for which the yeast fitness was at most 0.5.
Take C11U G17U C27U C31A U35C C55G C66U A70C: the yeast fitness was at most 0.5.
With A20U C34U C46U G51A C66U, the yeast fitness is at most 0.5.
As for G10C A14C C61A G67A A69C, the yeast fitness is at most 0.5.
With A21C A42U G44C U53C, the yeast fitness is at most 0.5.
Then U35C G50C, with 0.703.
The same measure for A14C G18C: 0.542.
Then G12C C22G G23A A37C A43C C62G G63A C66G A69G, with at most 0.5; and A14G C31G A43U C46G A70U, with at most 0.5.
Turning to C27U U32C, the yeast fitness came to 0.844.
Turning to C5U C27U U35G A36G G58C C66U, the yeast fitness is at most 0.5.
U13A C49U U54C C62U G68C: the yeast fitness is at most 0.5.
For C22A C34G A36G G48C, the yeast fitness is at most 0.5.
Then G18A A20G U35C G58A C60G, with 0.558; and A21U C24G U54G C55G C62U, with at most 0.5; and A15C C49U, with 0.896.
As for U7C A40U A42U U54A, the yeast fitness was found to be 0.661.
For C22U A37U, the yeast fitness stood at 0.694.
With G25C U28C C62U A70C, the yeast fitness was at most 0.5.
As to C27U, the yeast fitness is 0.995.
For G12A C30U A40U C49A G56A A57U, the yeast fitness was at most 0.5.
For the variant G18A G25C C30G G41U A57U, the yeast fitness was at most 0.5.
Then A45U C46A G63A, with 1.06; and C5U A20U G56C A65G A70U, with at most 0.5.
